# Results from ChEMBL document CHEMBL1629704, “Inhibition of dengue virus by an ester prodrug of an adenosine analog” (Antimicrob Agents Chemother, 2010).
# Active and inactive are the calls of the source. No cut-off for these calls is given here.
# What was measured:
# dengue virus type 2 [1] = assay: Antiviral activity against Dengue virus 2 NGC infected in human A549 cells by CFI assay; format: functional, organism-based
# Procedure, shortened: (§1)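 CFI assay: A549 cells seeded 2 × 10^4/well, infected next day (MOI 0.3 for DENV-2) with compound-virus mixture for 1 h, then refed with compound-containing medium. On day 2 cells were methanol-fixed at 4°C and intracellular E protein detected by ELISA (4G2 primary, HRP anti-mouse secondary). EC50 is the average of two independent experiments.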
# dengue virus type 1 = assay: Antiviral activity against Dengue virus 1 MY10245 infected in human A549 cells by CFI assay; format: functional, organism-based; procedure, shortened: as §1
# dengue virus type 2 [2] = assay: Antiviral activity against Dengue virus 2 MY10340 infected in human A549 cells by CFI assay; format: functional, organism-based; procedure, shortened: as §1
# dengue virus type 3 = assay: Antiviral activity against Dengue virus 3 MY22366 infected in human A549 cells by CFI assay; format: functional, organism-based; procedure, shortened: as §1
# dengue virus type 4 = assay: Antiviral activity against Dengue virus 4 MY22713 infected in human A549 cells by CFI assay; format: functional, organism-based; procedure, shortened: as §1
# dengue virus type 2 [3] = assay: Antiviral activity against Dengue virus 2 NGC infected in human PBMC cells by plaque assay; format: functional, organism-based
# Mus musculus [4] = assay: Cmax in CD-1 mouse assessed as NITD449 level at 24.2 mg/kg, po by LC-MS-MS analysis; format: ADME, organism-based; design: dose 24.2 mg/kg, route oral; details: in vivo
# Procedure, shortened: (§2)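 Female CD-1 mice given the prodrug orally, formulated in 10% ethanol, 30% PEG 400, 60% D5W. Blood from three animals at 0.08, 0.25, 0.5, 1, 2, 4, 8, 16, 24 h; heparinized plasma extracted with acetonitrile-methanol-acetic acid. Parent nucleoside was quantified by LC-MS-MS (MRM, LLOQ 9.2 ng/ml) and noncompartmental analysis was run. F = dose-corrected AUC p.o./AUC i.v., with i.v. parent at 5 mg/kg.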
# Mus musculus [5] = assay: Tmax in CD-1 mouse assessed as NITD449 level at 24.2 mg/kg, po by LC-MS-MS analysis; format: ADME, organism-based; design: dose 24.2 mg/kg, route oral; details: in vivo; procedure, shortened: as §2
# Mus musculus [6] = assay: AUC (0 to infinity) in CD-1 mouse assessed as NITD449 level at 24.2 mg/kg, po by LC-MS-MS analysis; format: ADME, organism-based, Plasma; design: dose 24.2 mg/kg, route oral, time infinity; details: in vivo; procedure, shortened: as §2
# Mus musculus [7] = assay: Oral bioavailability in CD-1 mouse assessed as NITD449 level at 24.2 mg/kg by LC-MS-MS analysis; format: ADME, organism-based; details: in vivo; procedure, shortened: as §2
# Rattus norvegicus [8] = assay: Cmax in Wistar rat assessed as NITD449 level at 26.5 mg/kg, po by LC-MS-MS analysis; format: ADME, organism-based; design: dose 26.5 mg/kg, route oral; details: in vivo
# Procedure, shortened: (§3)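 Female Wistar rats, fasted overnight until 4 h postdose, given the prodrug orally in 10% ethanol, 30% PEG 400, 60% D5W. Serial blood from groups of three at 0.17–48 h. Parent nucleoside in plasma was measured by LC-MS-MS (LLOQ 9.2 ng/ml) with noncompartmental analysis. F was corrected for dose against parent i.v. at 5.9 mg/kg.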
# Rattus norvegicus [9] = assay: Tmax in Wistar rat assessed as NITD449 level at 26.5 mg/kg, po by LC-MS-MS analysis; format: ADME, organism-based; design: dose 26.5 mg/kg, route oral; details: in vivo; procedure, shortened: as §3
# Rattus norvegicus [10] = assay: AUC (0 to infinity) in Wistar rat assessed as NITD449 level at 26.5 mg/kg, po by LC-MS-MS analysis; format: ADME, organism-based, Plasma; design: time infinity, dose 26.5 mg/kg, route oral; details: in vivo; procedure, shortened: as §3
# Rattus norvegicus [11] = assay: Oral bioavailability in Wistar rat assessed as NITD449 level at 26.5 mg/kg by LC-MS-MS analysis; format: ADME, organism-based; details: in vivo; procedure, shortened: as §3
# Rattus norvegicus [12] = assay: Cmax in Wistar rat assessed as NITD449 level at 84.1 mg/kg, po by LC-MS-MS analysis; format: ADME, organism-based; design: dose 84.1 mg/kg, route oral; details: in vivo
# Procedure, shortened: (§4)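 Fasted female Wistar rats were dosed orally with the prodrug in 20% solutol HS15, 30% PEG 300, 50% 100 mM citrate pH 3. Groups of three were serially bled 0.17–48 h. Plasma parent levels came from LC-MS-MS (MRM, LLOQ 9.2 ng/ml) and noncompartmental modeling. F used dose-corrected AUC versus parent i.v. at 5.9 mg/kg.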
# Rattus norvegicus [13] = assay: Tmax in Wistar rat assessed as NITD449 level at 84.1 mg/kg, po by LC-MS-MS analysis; format: ADME, organism-based; design: dose 84.1 mg/kg, route oral; details: in vivo; procedure, shortened: as §4
# Rattus norvegicus [14] = assay: AUC (0 to infinity) in Wistar rat assessed as NITD449 level at 84.1 mg/kg, po by LC-MS-MS analysis; format: ADME, organism-based, Plasma; design: time infinity, dose 84.1 mg/kg, route oral; details: in vivo; procedure, shortened: as §4
# Rattus norvegicus [15] = assay: Oral bioavailability in Wistar rat assessed as NITD449 level at 84.1 mg/kg by LC-MS-MS analysis; format: ADME, organism-based; details: in vivo; procedure, shortened: as §4
# dengue virus type 2 [16] = assay: Antiviral activity against Dengue virus 2 NGC infected in african green monkey Vero cells after 48 hrs by plaque assay; format: functional, organism-based
# Procedure, shortened: (§5)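 Titer reduction: Vero cells (4 × 10^5/well) infected 24 h after seeding at MOI 0.1 and treated immediately with compound. Culture medium was collected 48 h postinfection and titered by plaque assay; n = 3, mean ± SD.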
# Yellow fever virus [17] = assay: Antiviral activity against Yellow fever virus 17D infected in african green monkey Vero cells after 48 hrs by plaque assay; format: functional, cell-based
# dengue virus type 2 [18] = assay: Antiviral activity against Dengue virus 2 NGC infected in african green monkey Vero cells at 12.5 uM after 48 hrs by plaque assay; format: functional; procedure, shortened: as §5
# Yellow fever virus [19] = assay: Antiviral activity against Yellow fever virus 17D infected in african green monkey Vero cells at 12.5 uM after 48 hrs by plaque assay; format: functional
# West Nile virus = assay: Antiviral activity against West Nile virus infected in african green monkey Vero cells assessed as inhibition of RNA replication after 24 hrs by luciferase assay; format: functional, organism-based
# Procedure, shortened: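 Vero cells infected at MOI about 0.1 with WNV replicon-packaged virus-like particles carrying luciferase, then treated with compound. Luciferase was read 24 h postinfection, relative to mock-treated cells set at 100%; n = 3.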
# Hepatitis C virus = assay: Antiviral activity against HCV subtype 1b infected in human Huh-7 cells after 48 hrs by luciferase assay; format: functional, organism-based; details: Hepacivirus hominis, genotype 1b
# Procedure, shortened: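 Huh-7 cells bearing a luciferase-reporting HCV genotype 1b replicon were incubated with compound. Luciferase was read at 48 h posttreatment and efficacy estimated from signal reduction; n = 3.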
# Chikungunya virus = assay: Antiviral activity against Chikungunya virus infected in african green monkey Vero cells after 22 hrs by plaque assay; format: functional, cell-based
# dengue virus type 2 [20] = assay: Antiviral activity against Dengue virus-2 NGC infected in hamsters BHK21 cells assessed as inhibition of viral RNA synthesis at 1 uM after 2 to 4 hrs of infection by luciferase assay; format: functional, organism-based; details: BHK-21
# dengue virus type 2 [21] = assay: Antiviral activity against Dengue virus-2 NGC infected in hamsters BHK21 cells assessed as inhibition of viral RNA synthesis at 3 uM after 2 to 4 hrs of infection by luciferase assay; format: functional, organism-based; details: BHK-21
# dengue virus type 2 [22] = assay: Antiviral activity against Dengue virus-2 NGC infected in hamsters BHK21 cells assessed as inhibition of viral RNA synthesis at 1 uM after 24 to 40 hrs of infection by luciferase assay; format: functional, organism-based; details: BHK-21
# Procedure, shortened: (§6)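 DENV-2 luciferase replicon (structural genes deleted) RNA was electroporated into BHK-21 cells, then cells were immediately incubated with compound. Luciferase was read at time points. Signals at 2–4 h p.t. reflect input translation and at 24–40 h p.t. reflect RNA synthesis; n = 3, mean ± SD.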
# dengue virus type 2 [23] = assay: Antiviral activity against Dengue virus-2 NGC infected in hamsters BHK21 cells assessed as inhibition of viral RNA synthesis at 3 uM after 24 to 40 hrs of infection by luciferase assay; format: functional, organism-based; details: BHK-21; procedure, shortened: as §6
# dengue virus type 2 [24] = assay: Antiviral activity against Dengue virus 2 NGC infected in human A549 cells after 2 days by CFI assay in presence of 40 mg/ml human serum albumin; format: functional, organism-based; details: A549, 48 h
# Procedure, shortened: (§7)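 Modified CFI: A549 cells infected with DENV-2 New Guinea C (MOI 0.3) for 1 h without compound. Inoculum then replaced with medium containing compound dilutions plus the stated HSA and/or AGP. On day 2, cells methanol-fixed and intracellular E protein detected by ELISA (4G2 primary, HRP anti-mouse secondary); EC50 derived.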
# dengue virus type 2 [25] = assay: Antiviral activity against Dengue virus 2 NGC infected in human A549 cells after 2 days by CFI assay in presence of 2 mg/ml alpha-1-acid glycoprotein; format: functional, organism-based; details: A549, 48 h; procedure, shortened: as §7
# dengue virus type 2 [26] = assay: Antiviral activity against Dengue virus 2 NGC infected in human A549 cells after 2 days by CFI assay in presence of 40 mg/ml human serum albumin and 2 mg/ml alpha-1-acid glycoprotein; format: functional, organism-based; details: A549, 48 h; procedure, shortened: as §7
# dengue virus type 2 [27] = assay: Antiviral activity against Dengue virus 2 TSV01 infected in AG129 mouse assessed as reduced viremia by 3 mg/kg, po BID for 3 days measured on day 4 by plaque assay; format: functional
# Procedure, shortened: (§8)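 AG129 mice (lacking IFN-α/β and IFN-γ receptors) were inoculated i.p. with 2 × 10^6 PFU DENV-2 in 0.4 ml. Immediately afterwards, 0.2 ml compound in ethanol-PEG-D5W (10:30:60) was given by oral gavage twice daily for 3 days. Day-4 blood viremia was measured by plaque assay; 6 or 8 mice per group.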
# dengue virus type 2 [28] = assay: Antiviral activity against Dengue virus 2 TSV01 infected in AG129 mouse assessed as reduced viremia by 10 mg/kg, po BID for 3 days measured on day 4 by plaque assay; format: functional; procedure, shortened: as §8
# dengue virus type 2 [29] = assay: Antiviral activity against Dengue virus 2 TSV01 infected in AG129 mouse assessed as reduced viremia by 25 mg/kg, po BID for 3 days measured on day 4 by plaque assay; format: functional; procedure, shortened: as §8
# Rattus norvegicus [30] = assay: Toxicity in Wistar rat at 10 mg/kg/day, po for 2 weeks; format: organism-based; design: route oral; details: in vivo, 336 h
# Procedure, shortened: (§9)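 Male Wistar rats, 10 weeks old, dosed orally daily for 2 weeks; five per dose group. Clinical signs, body weight and mortality were monitored.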
# Rattus norvegicus [31] = assay: Toxicity in Wistar rat at 30 mg/kg/day, po for 2 weeks; format: organism-based; design: route oral; details: in vivo, 336 h; procedure, shortened: as §9
# Rattus norvegicus [32] = assay: Toxicity in Wistar rat at 75 mg/kg/day, po for 2 weeks; format: organism-based; design: route oral; details: in vivo, 336 h; procedure, shortened: as §9
compound,measurement,setting,value
C#C[C@@]1(O)[C@H](OC(=O)C(C)C)[C@@H](COC(=O)C(C)C)O[C@H]1n1cc(C(N)=O)c2c(N)ncnc21,EC50,dengue virus type 2 [1],690 nM
same,EC50,dengue virus type 1,540 nM
same,EC50,dengue virus type 2 [2],570 nM
same,EC50,dengue virus type 3,540 nM
same,EC50,dengue virus type 4,710 nM
same,EC50,dengue virus type 2 [3],100 nM
same,Cmax,Mus musculus [4],6.01 µM
same,Tmax,Mus musculus [5],4.8 min
same,AUC,Mus musculus [6],12.6 µM·h
same,F,Mus musculus [7],32%
same,Cmax,Rattus norvegicus [8],3.65 µM
same,Tmax,Rattus norvegicus [9],30 min
same,AUC,Rattus norvegicus [10],13.7 µM·h
same,F,Rattus norvegicus [11],13%
same,Cmax,Rattus norvegicus [12],14.2 µM
same,Tmax,Rattus norvegicus [13],30 min
same,AUC,Rattus norvegicus [14],33.5 µM·h
same,F,Rattus norvegicus [15],10%
same,Activity,dengue virus type 2 [16],Active
same,Activity,Yellow fever virus [17],Active
same,fold change (FC),dengue virus type 2 [18],1000
same,fold change (FC),Yellow fever virus [19],100
same,Activity,West Nile virus,Active
same,Activity,Hepatitis C virus,Active
same,Activity,Chikungunya virus,Active
same,Activity,dengue virus type 2 [20],Active
same,Activity,dengue virus type 2 [21],Active
same,Activity,dengue virus type 2 [22],Active
same,Activity,dengue virus type 2 [23],Active
same,EC50,dengue virus type 2 [24],790 nM
same,EC50,dengue virus type 2 [25],760 nM
same,EC50,dengue virus type 2 [26],850 nM
same,fold change (FC),dengue virus type 2 [27],2.7
same,fold change (FC),dengue virus type 2 [28],4.4
same,fold change (FC),dengue virus type 2 [29],30
same,Activity,Rattus norvegicus [30],Non-toxic
same,Activity,Rattus norvegicus [31],Toxic
same,Activity,Rattus norvegicus [32],Toxic
C#C[C@@]1(O)[C@H](O)[C@@H](CO)O[C@H]1n1ccc2c(N)ncnc21,EC50,dengue virus type 2 [1],1640 nM
same,EC50,dengue virus type 1,2610 nM
same,EC50,dengue virus type 2 [2],1120 nM
same,EC50,dengue virus type 3,460 nM
same,EC50,dengue virus type 4,700 nM
same,EC50,dengue virus type 2 [3],580 nM
same,fold change (FC),dengue virus type 2 [29],10
